{"source": "ChEMBL document CHEMBL1136605", "about": "“Synthesis and biological activities of novel beta-carbolines as PDE5 inhibitors” (Bioorg Med Chem Lett, 2003)", "key": {"[1]": {"species": "Homo sapiens", "test": "Relative inhibition of PDE6 from human retinal cone and PDE5 from human corpus cavernosum", "procedure,_shortened": "(§1)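 Ratio of inhibition of a second human PDE to that of PDE5 from corpus cavernosum. PDE2 was from corpus cavernosum and PDE6 from retinal cone. Compounds were diluted in DMSO to 2% DMSO final. Ki was determined for each enzyme.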"}, "[2]": {"target": "Phosphodiesterase 2 and 5 (PDE2 and PDE5) (Homo sapiens) (UniProt O76074+O00408)", "test": "Relative inhibition of PDE2 and PDE5 from human corpus cavernosum", "format": "protein assay", "procedure,_shortened": "as §1"}, "[3]": {"target": "T1, cGMP-specific 3',5'-cyclic phosphodiesterase (Homo sapiens, UniProt O76074)", "test": "Inhibitory activity against PDE5 from human corpus cavernosum"}, "[4]": {"target": "T1, cGMP-specific 3',5'-cyclic phosphodiesterase", "test": "Inhibition of PDE5 (Phosphodiesterase) from human corpus cavernosum", "procedure,_shortened": "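Enzyme was PDE5 from human corpus cavernosum. Compounds were serially diluted in 100% DMSO and added to assay buffer at 2% DMSO final. […] Ki was derived, with IC50 instead for a few compounds. Values are means of three experiments.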"}, "[5]": {"system": "Canis familiaris", "test": "In vivo increased intracavernosal pressure in dogs after intravenous dose", "format": "functional, Canis lupus familiaris", "procedure,_shortened": "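Ascending intravenous doses given at 40-min intervals after control responses were established. Intracavernosal pressure (ICP) was evoked 15 min after each dose by pelvic nerve electrical stimulation at the same setting. Effect was taken as the ICP area under the curve at each stimulation minus the control-response AUC.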"}}}
{"smiles": "COc1ccc(-c2cnc(N3CC(=O)c4c([nH]c5ccccc45)C3c3ccc4c(c3)OCO4)nc2)cc1OC", "note": "(stereo not given)", "values": [{"measurement": "Selectivity", "setting": "[1]", "result": 4}, {"measurement": "Selectivity", "setting": "[2]", "result": 23000}]}
{"smiles": "O=C(c1ccc(-c2cccc([N+](=O)[O-])c2)o1)N1CCc2c([nH]c3ccccc23)C1c1ccc2c(c1)OCO2", "note": "(stereo not given)", "values": [{"measurement": "Ki", "setting": "[3]", "result": 130, "unit": "nM"}]}
{"smiles": "Cc1ncc(-c2cnc(N3CCc4c([nH]c5ccccc45)C3c3ccc4c(c3)CCO4)nc2)n1C", "note": "(stereo not given)", "values": [{"measurement": "Selectivity", "setting": "[1]", "result": 187}, {"measurement": "Selectivity", "setting": "[2]", "result": "> 4000"}]}
{"smiles": "O=C(c1ccc(-c2ccc(Cl)cc2[N+](=O)[O-])o1)N1CCc2c([nH]c3ccccc23)[C@@H]1c1ccc2c(c1)OCO2", "values": [{"measurement": "IC50", "setting": "[4]", "result": "> 10000", "unit": "nM"}]}
{"smiles": "COc1ccc(-c2cnc(N3CCc4c([nH]c5ccccc45)C3c3ccc(OC)c(OC)c3)nc2)cc1", "note": "(stereo not given)", "values": [{"measurement": "Ki", "setting": "[3]", "result": "> 10000", "unit": "nM"}]}
{"smiles": "COc1ccc(-c2cnc(N3CC(O)c4c([nH]c5ccccc45)C3c3ccc4c(c3)OCO4)nc2)cc1OC", "note": "(stereo not given)", "values": [{"measurement": "Ki", "setting": "[3]", "result": "> 100", "unit": "nM"}]}
{"smiles": "O=C(c1ccc(-c2ccccn2)o1)N1CCc2c([nH]c3ccccc23)C1c1ccc2c(c1)CCO2", "note": "(stereo not given)", "values": [{"measurement": "Selectivity", "setting": "[1]", "result": 32}, {"measurement": "Selectivity", "setting": "[2]", "result": 308}, {"measurement": "Ki", "setting": "[3]", "result": 32.3, "unit": "nM"}]}
{"smiles": "O=C(c1ccc(-c2ccc([N+](=O)[O-])cc2)o1)N1CCc2c([nH]c3ccccc23)C1c1ccc2c(c1)OCO2", "note": "(stereo not given)", "values": [{"measurement": "Ki", "setting": "[3]", "result": 77.5, "unit": "nM"}]}
{"smiles": "O=C(c1ccc(-c2cccc(C(F)(F)F)c2)o1)N1CCc2c([nH]c3ccccc23)C1c1ccc2c(c1)OCO2", "note": "(stereo not given)", "values": [{"measurement": "Ki", "setting": "[3]", "result": 126, "unit": "nM"}]}
{"smiles": "CN1CCN(C(=O)c2ccc(-c3ccc(C(=O)N4CCc5c([nH]c6ccccc56)C4c4ccc5c(c4)CCO5)o3)cc2)CC1", "note": "(stereo not given)", "values": [{"measurement": "Selectivity", "setting": "[1]", "result": 119}, {"measurement": "Selectivity", "setting": "[2]", "result": "> 10000"}, {"measurement": "Ki", "setting": "[3]", "result": 8.11, "unit": "nM"}]}
{"smiles": "Cc1ccc(-c2cnc(N3CCc4c([nH]c5ccccc45)C3c3ccc4c(c3)OCO4)nc2)cc1", "note": "(stereo not given)", "values": [{"measurement": "Ki", "setting": "[3]", "result": 543, "unit": "nM"}]}
{"smiles": "c1ccc2c3c([nH]c2c1)C(c1ccc2c(c1)CCO2)N(c1ncc(-c2ccc(OCCN4CCCC4)cc2)cn1)CC3", "note": "(stereo not given)", "values": [{"measurement": "Ki", "setting": "[3]", "result": "> 1000", "unit": "nM"}]}
{"smiles": "O=C(O)CCCC(=O)Nc1cccc(-c2ccc(C(=O)N3CCc4c([nH]c5ccccc45)C3c3ccc4c(c3)OCO4)o2)c1", "note": "(stereo not given)", "values": [{"measurement": "IC50", "setting": "[4]", "result": 95, "unit": "nM"}]}
{"smiles": "O=C(c1ccc(-c2cccc([N+](=O)[O-])c2)o1)N1CCc2c(sc3ccccc23)C1c1ccc2c(c1)OCO2", "note": "(stereo not given)", "values": [{"measurement": "Ki", "setting": "[3]", "result": "> 5000", "unit": "nM"}]}
{"smiles": "Nc1ccc(-c2ccc(C(=O)N3CCc4c([nH]c5ccccc45)C3c3ccc4c(c3)OCO4)o2)cc1", "note": "(stereo not given)", "values": [{"measurement": "Ki", "setting": "[3]", "result": 123, "unit": "nM"}]}
{"smiles": "COc1ccc(-c2cnc(N3CCc4c([nH]c5ccccc45)C3c3ccc4c(c3)OCO4)nc2)cc1", "note": "(stereo in doubt; 8a)", "values": [{"measurement": "Ki", "setting": "[3]", "result": 246, "unit": "nM"}]}
{"smiles": "CC(=O)Nc1cccc(-c2ccc(C(=O)N3CCc4c([nH]c5ccccc45)C3c3ccc4c(c3)OCO4)o2)c1", "note": "(stereo not given)", "values": [{"measurement": "Ki", "setting": "[3]", "result": 50.6, "unit": "nM"}]}
{"smiles": "CCCc1nn(C)c2c(=O)[nH]c(-c3cc(S(=O)(=O)N4CCN(C)CC4)ccc3OCC)nc12", "values": [{"measurement": "ED50", "setting": "[5]", "result": 0.0051, "unit": "mg/kg"}]}
{"smiles": "O=C(c1ccc(-c2ccccc2)o1)N1CCc2c([nH]c3ccccc23)C1c1ccc2c(c1)OCO2", "note": "(stereo not given)", "values": [{"measurement": "IC50", "setting": "[4]", "result": 750, "unit": "nM"}]}
{"smiles": "O=C(O)CCCC(=O)Nc1ccc(-c2ccc(C(=O)N3CCc4c([nH]c5ccccc45)C3c3ccc4c(c3)OCO4)o2)cc1", "note": "(stereo not given)", "values": [{"measurement": "IC50", "setting": "[4]", "result": 100, "unit": "nM"}]}
{"smiles": "CS(=O)(=O)c1ccc(-c2cnc(N3CCc4c([nH]c5ccccc45)C3c3ccc4c(c3)OCO4)nc2)c([N+](=O)[O-])c1", "note": "(stereo not given)", "values": [{"measurement": "Ki", "setting": "[3]", "result": 132, "unit": "nM"}]}
{"smiles": "Oc1ccc(-c2cnc(N3CCc4c([nH]c5ccccc45)C3c3ccc4c(c3)CCO4)nc2)cc1", "note": "(stereo not given)", "values": [{"measurement": "Ki", "setting": "[3]", "result": 154, "unit": "nM"}]}
{"smiles": "Nc1cccc(-c2ccc(C(=O)N3CCc4c([nH]c5ccccc45)C3c3ccc4c(c3)OCO4)o2)c1", "note": "(stereo not given)", "values": [{"measurement": "Ki", "setting": "[3]", "result": 179, "unit": "nM"}]}
{"smiles": "O=C(c1ccc(-c2ccc(Cl)cc2[N+](=O)[O-])o1)N1CCc2c([nH]c3ccccc23)[C@H]1c1ccc2c(c1)OCO2", "values": [{"measurement": "IC50", "setting": "[4]", "result": 67, "unit": "nM"}]}
{"smiles": "COc1ccc(-c2cnc(N3CCc4c([nH]c5ccccc45)C3c3ccc4c(c3)CCO4)nc2)cc1", "note": "(stereo in doubt; 8f)", "values": [{"measurement": "Ki", "setting": "[3]", "result": 189, "unit": "nM"}]}
{"smiles": "O=C(c1ccc(-c2ccc(Cl)cc2[N+](=O)[O-])o1)N1CCc2c([nH]c3ccccc23)C1c1ccc2c(c1)OCO2", "note": "(stereo not given)", "values": [{"measurement": "IC50", "setting": "[4]", "result": 105, "unit": "nM"}]}
{"smiles": "COc1ccc(-c2cnc(N3CC(=O)c4c([nH]c5ccccc45)C3c3ccc4c(c3)OCO4)nc2)cc1", "note": "(stereo not given)", "values": [{"measurement": "ED50", "setting": "[5]", "result": 0.173, "unit": "mg/kg"}, {"measurement": "Ki", "setting": "[3]", "result": 18, "unit": "nM"}]}
{"smiles": "COc1ccc(-c2cnc(N3CCc4c([nH]c5ccccc45)C3c3ccc4c(c3)CCO4)nc2)cc1", "note": "(stereo in doubt; 15f)", "values": [{"measurement": "Ki", "setting": "[3]", "result": 188, "unit": "nM"}]}
{"smiles": "Clc1ccc(-c2cnc(N3CCc4c([nH]c5ccccc45)C3c3ccc4c(c3)OCO4)nc2)cc1", "note": "(stereo not given)", "values": [{"measurement": "Ki", "setting": "[3]", "result": 126, "unit": "nM"}]}
{"smiles": "FC(F)(F)c1cccc(-c2ccc(CN3CCc4c([nH]c5ccccc45)C3c3ccc4c(c3)OCO4)o2)c1", "note": "(stereo not given)", "values": [{"measurement": "Ki", "setting": "[3]", "result": 850, "unit": "nM"}]}
{"smiles": "COc1ccc(-c2cnc(N3CCc4c([nH]c5ccccc45)C3c3ccc4c(c3)OCO4)nc2)cc1", "note": "(stereo in doubt; 15a)", "values": [{"measurement": "Ki", "setting": "[3]", "result": 246, "unit": "nM"}]}
{"smiles": "CC(=O)Nc1ccc(-c2ccc(C(=O)N3CCc4c([nH]c5ccccc45)C3c3ccc4c(c3)OCO4)o2)cc1", "note": "(stereo not given)", "values": [{"measurement": "Ki", "setting": "[3]", "result": 64.2, "unit": "nM"}]}
{"smiles": "O=C(c1ccc(-c2ccccc2[N+](=O)[O-])o1)N1CCc2c([nH]c3ccccc23)C1c1ccc2c(c1)OCO2", "note": "(stereo not given)", "values": [{"measurement": "Ki", "setting": "[3]", "result": 219, "unit": "nM"}]}
